The results in this text go back to ChEMBL document CHEMBL1141748, “Nocardimicins A, B, C, D, E, and F, siderophores with muscarinic M3 receptor inhibiting activity from Nocardia sp. TP-A0674” (J Nat Prod, 2005).

The target of assay [1] is Muscarinic acetylcholine receptor M3 (Homo sapiens, UniProt P20309). Briefly: Displacement of [3H]NMS from human muscarinic M3 receptor expressed in insect Sf9 cells. The method, boiled down:
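Competition binding used Sf9 membranes stably expressing human M3, incubated with 0.29 nM [3H]-NMS (assay Kd 0.078 nM, Bmax 3.2 pmol/mg protein) in 50 mM Tris-HCl, 10 mM MgCl2, 1 mM EDTA, pH 7.4, 25 °C, 1 h. Nonspecific binding was set with 1 µM atropine. IC50 was taken from competition curves and converted to apparent Ki by Cheng-Prusoff.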
Background: Loss of bound radioactivity is the signal in a displacement assay; it reports binding, not function.

Assay [2] concerns the target T1, Muscarinic acetylcholine receptor M1 (Homo sapiens, UniProt P11229).
T1 sequence (P11229 whole entry): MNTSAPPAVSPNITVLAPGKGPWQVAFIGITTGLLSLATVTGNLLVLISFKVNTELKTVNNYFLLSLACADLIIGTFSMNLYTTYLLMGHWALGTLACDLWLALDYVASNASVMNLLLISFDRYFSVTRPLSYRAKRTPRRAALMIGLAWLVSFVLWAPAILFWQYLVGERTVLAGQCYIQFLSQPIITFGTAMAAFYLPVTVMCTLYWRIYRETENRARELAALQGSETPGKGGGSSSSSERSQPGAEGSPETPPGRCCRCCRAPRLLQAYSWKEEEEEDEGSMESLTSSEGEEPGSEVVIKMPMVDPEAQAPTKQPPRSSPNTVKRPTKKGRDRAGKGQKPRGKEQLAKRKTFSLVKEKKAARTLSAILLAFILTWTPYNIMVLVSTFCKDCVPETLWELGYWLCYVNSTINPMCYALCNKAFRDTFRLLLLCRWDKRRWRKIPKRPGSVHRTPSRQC
Briefly: Binding affinity to human muscarinic M1 receptor expressed in insect Sf9 cells. The method, boiled down: (§1)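 Membranes from Sf9 insect cells stably expressing the human receptor were incubated with 0.29 nM [3H]-NMS in 50 mM Tris-HCl, 10 mM MgCl2, 1 mM EDTA, pH 7.4, for 1 h at 25 °C. Nonspecific binding was defined with 1 µM atropine. IC50 was taken from competition curves and converted to apparent Ki by Cheng-Prusoff.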

In assay [3] the target is T2, Muscarinic acetylcholine receptor M2 (Homo sapiens, UniProt P08172).
T2 sequence (P08172 whole entry): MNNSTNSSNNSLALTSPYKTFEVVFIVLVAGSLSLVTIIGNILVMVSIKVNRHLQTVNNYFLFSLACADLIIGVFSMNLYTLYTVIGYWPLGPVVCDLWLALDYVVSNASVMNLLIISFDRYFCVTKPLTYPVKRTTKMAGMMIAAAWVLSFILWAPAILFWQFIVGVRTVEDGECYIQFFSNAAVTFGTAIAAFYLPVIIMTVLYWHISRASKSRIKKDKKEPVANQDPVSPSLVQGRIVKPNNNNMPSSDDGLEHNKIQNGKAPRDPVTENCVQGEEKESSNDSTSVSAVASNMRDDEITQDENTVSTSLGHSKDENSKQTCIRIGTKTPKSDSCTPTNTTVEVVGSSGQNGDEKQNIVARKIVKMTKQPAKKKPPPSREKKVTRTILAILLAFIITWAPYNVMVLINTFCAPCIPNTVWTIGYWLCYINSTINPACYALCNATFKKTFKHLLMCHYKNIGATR
Briefly: Binding affinity to human muscarinic M2 receptor expressed in insect Sf9 cells. In a few lines: as §1

The target of assay [4] is T3, Muscarinic acetylcholine receptor M4 (Homo sapiens, UniProt P08173).
T3 sequence (P08173 whole entry): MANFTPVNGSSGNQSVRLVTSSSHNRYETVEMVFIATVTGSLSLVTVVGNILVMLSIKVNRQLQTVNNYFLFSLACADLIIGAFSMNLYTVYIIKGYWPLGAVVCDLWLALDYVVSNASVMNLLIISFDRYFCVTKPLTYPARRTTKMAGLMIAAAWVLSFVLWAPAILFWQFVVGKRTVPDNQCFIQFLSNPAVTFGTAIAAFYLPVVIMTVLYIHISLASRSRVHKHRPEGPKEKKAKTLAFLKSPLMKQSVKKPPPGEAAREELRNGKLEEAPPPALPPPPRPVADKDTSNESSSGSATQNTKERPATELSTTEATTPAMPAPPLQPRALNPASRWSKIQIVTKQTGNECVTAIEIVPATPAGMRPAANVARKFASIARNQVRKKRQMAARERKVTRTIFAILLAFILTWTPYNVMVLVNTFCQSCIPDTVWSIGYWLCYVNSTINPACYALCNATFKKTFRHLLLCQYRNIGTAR
The experiment in a line: Binding affinity to human muscarinic M4 receptor expressed in insect Sf9 cells. The method, boiled down: as §1

For assay [5], the target named is T4, Muscarinic acetylcholine receptor M5 (Homo sapiens, UniProt P08912).
T4 sequence (P08912 whole entry): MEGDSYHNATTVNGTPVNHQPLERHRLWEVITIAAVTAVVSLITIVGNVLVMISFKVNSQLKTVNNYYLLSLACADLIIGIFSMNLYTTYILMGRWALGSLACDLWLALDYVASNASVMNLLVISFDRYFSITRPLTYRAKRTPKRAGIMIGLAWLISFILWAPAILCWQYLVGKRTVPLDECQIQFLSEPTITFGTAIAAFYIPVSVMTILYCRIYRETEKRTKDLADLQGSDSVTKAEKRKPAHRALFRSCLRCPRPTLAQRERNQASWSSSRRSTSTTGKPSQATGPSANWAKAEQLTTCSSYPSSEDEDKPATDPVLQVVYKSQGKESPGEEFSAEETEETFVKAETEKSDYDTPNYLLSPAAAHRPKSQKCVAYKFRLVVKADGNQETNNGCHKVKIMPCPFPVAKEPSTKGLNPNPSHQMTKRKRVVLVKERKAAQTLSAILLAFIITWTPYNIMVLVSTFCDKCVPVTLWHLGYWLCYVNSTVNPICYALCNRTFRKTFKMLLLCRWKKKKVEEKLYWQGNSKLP
Briefly: Binding affinity to human muscarinic M5 receptor expressed in insect Sf9 cells. In a few lines:
as §1

For orientation: IC50 means the concentration needed to halve the response being measured. A word on the Ki: it is a measure of affinity in units of concentration, obtained from inhibition or displacement. Low readings indicate tighter binding, high ones weaker binding.

Chain of Muscarinic acetylcholine receptor M3 (P20309 whole entry): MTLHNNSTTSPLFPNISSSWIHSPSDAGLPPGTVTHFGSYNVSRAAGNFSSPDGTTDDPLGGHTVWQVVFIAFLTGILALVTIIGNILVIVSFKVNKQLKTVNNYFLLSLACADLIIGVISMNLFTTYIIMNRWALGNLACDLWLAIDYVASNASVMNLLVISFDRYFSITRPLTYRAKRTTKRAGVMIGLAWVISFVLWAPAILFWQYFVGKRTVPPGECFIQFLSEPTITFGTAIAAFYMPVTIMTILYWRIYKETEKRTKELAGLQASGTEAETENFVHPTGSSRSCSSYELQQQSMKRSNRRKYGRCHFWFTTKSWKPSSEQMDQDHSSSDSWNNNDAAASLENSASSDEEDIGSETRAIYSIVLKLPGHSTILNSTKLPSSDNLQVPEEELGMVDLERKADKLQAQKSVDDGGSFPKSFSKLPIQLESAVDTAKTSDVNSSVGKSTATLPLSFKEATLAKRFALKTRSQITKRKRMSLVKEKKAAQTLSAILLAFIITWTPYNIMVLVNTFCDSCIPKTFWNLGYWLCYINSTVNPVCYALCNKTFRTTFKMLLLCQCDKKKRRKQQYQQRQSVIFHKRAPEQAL

In assay [1], `CCCCCCCCCCCC(OC(=O)C(CCCCN(O)C(C)=O)NC(=O)c1coc(-c2ccccc2O)n1)C(C)C(=O)NC1CCCCNC1=O` (stereo not given) [NOCARDIMICIN C] yielded an IC50 of 4700 nM and a Ki of 1000 nM.
As for `CCCCCCCCCC(OC(=O)C(CCCCN(O)C(C)=O)NC(=O)c1coc(-c2ccccc2O)n1)C(C)C(=O)NC1CCCCN(O)C1=O` (stereo not given) [NOCARDIMICIN A], in assay [1], the IC50 came out at 5890 nM and affinity was put at a Ki of 1250 nM.
In assay [1], `CCCCCCCCCCCCCC(OC(=O)C(CCCCN(O)C(C)=O)NC(=O)c1coc(-c2ccccc2O)n1)C(C)C(=O)NC1CCCCNC1=O` (stereo not given) [NOCCARDIMICIN E] returned an IC50 of 4560 nM and a Ki of 970 nM.
`CCCCCCCCCCCCCCCC(OC(=O)C(CCCCN(O)C(C)=O)NC(=O)c1coc(-c2ccccc2O)n1)C(C)C(=O)NC1CCCCN(O)C1=O` (stereo not given) [NOCARDIMICIN F]: in assay [1], the IC50 is 6290 nM and the Ki was 1330 nM.
In assay [1], `CCCCCCCCCCCCCC(OC(=O)C(CCCCN(O)C(C)=O)NC(=O)c1coc(-c2ccccc2O)n1)C(C)C(=O)NC1CCCCN(O)C1=O` (stereo not given) [NOCARDIMICIN D] yielded a concentration for half-maximal inhibition (IC50) of 1100 nM and a Ki of 230 nM.
Consider `CCCCCCCCCCCC(OC(=O)C(CCCCN(O)C(C)=O)NC(=O)c1coc(-c2ccccc2O)n1)C(C)C(=O)NC1CCCCN(O)C1=O` (stereo not given) [NOCARDIMICIN B], for which the half-maximal inhibitory concentration (IC50) is 630 nM in assay [1]; 2030 nM in assay [2]; 1780 nM in assay [3]; 1040 nM in assay [4]; 1640 nM in assay [5]. Besides, the Ki in assay [1] was 130 nM; in assay [2] it was 490 nM; in assay [3] it was 630 nM; in assay [4], 140 nM; in assay [5], 1180 nM.
